Measurements reported in ChEMBL document CHEMBL3271956, “Oxindole-3-spiropyrrolidines and -piperidines. Synthesis and local anesthetic activity” (J Med Chem, 1976).
Activity calls are given as the source filed them. No cut-off for these calls is given here.

Columns and labels:
[1] = tested on: Rattus norvegicus; experiment: Local anesthetic activity in rat assessed as onset time at 1% administered as base by sciatic nerve block method; type: functional
Method in brief: (§1)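 Rat sciatic nerve block. Solutions are dosed with concentration expressed as base, and the pH of each solution is recorded. Groups are typically 10 rats. Onset is given in min. Frequency is the number of rats blocked out of those tested. Duration is in min, as mean ± SD.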

[2] = tested on: Rattus norvegicus; experiment: Local anesthetic activity in rat assessed as onset time at 2% administered as base by sciatic nerve block method; type: functional; method in brief: as §1
[3] = tested on: Rattus norvegicus; experiment: Local anesthetic activity in rat assessed as duration of action at 1% administered as base by sciatic nerve block method; type: functional; method in brief: as §1
[4] = tested on: Rattus norvegicus; experiment: Local anesthetic activity in rat assessed as duration of action at 2% administered as base by sciatic nerve block method; type: functional; method in brief: as §1
[5] = Toxicity in iv dosed mouse; type: organism-based; conditions: in vivo
[6] = tested on: Rattus norvegicus; experiment: Local anesthetic activity in rat assessed as frequency at 1% administered as base by sciatic nerve block method; type: functional, organism-based; method in brief: as §1
[7] = tested on: Rattus norvegicus; experiment: Local anesthetic activity in rat assessed as frequency at 2% administered as base by sciatic nerve block method; type: functional, organism-based; method in brief: as §1
[8] = tested on: Rattus norvegicus; experiment: Toxicity in rat at 2% administered as base after 25 mins; type: organism-based; conditions: in vivo
[9] = tested on: Rattus norvegicus; experiment: Toxicity in rat at 2% administered as base after 40 mins; type: organism-based; conditions: in vivo
[10] = tested on: Rattus norvegicus; experiment: Toxicity in rat at 2% administered as base after 30 mins; type: organism-based; conditions: in vivo, 0.5 h

**Q.** What does the source list for CCCN1CCCC2(C1)C(=O)Nc1ccccc12.O=S(=O)(O)O (configuration not stated)?
**A.** Time [1]: 6 min; Time [2]: 4 min; Time [3]: 75 min; Time [4]: 95 min

**Q.** With CCCN1CCC2(C1)C(=O)Nc1ccccc12.Cl (configuration not stated) as the compound, how does the Time [1] read?
**A.** 3 min

**Q.** And the Time [2]?
**A.** 2 min

**Q.** What about the Time [3] of the same compound?
**A.** 66 min

**Q.** And the Time [4]?
**A.** 78 min

**Q.** Which LD50 [5] does the source give for CCCN1CCCC2(C1)C(=O)Nc1ccccc12 (configuration not stated) [listing 1 of 2 here] here?
**A.** 41 mg/kg

**Q.** For CCN1CCCC12C(=O)Nc1ccccc12 (configuration not stated), which Time [1] is on record?
**A.** 6 min

**Q.** And the Time [2]?
**A.** 5 min

**Q.** And the Activity [6]?
**A.** Active

**Q.** And the Activity [7]?
**A.** Active

**Q.** And the Time [3]?
**A.** 83 min

**Q.** And the Time [4]?
**A.** 107 min

**Q.** And the LD50 [5]?
**A.** 119 mg/kg

**Q.** For CCCN1CCCC2(C1)C(=O)Nc1ccccc12 (configuration not stated) [listing 2 of 2 here], which Activity [6] is on record?
**A.** Active

**Q.** What about the Activity [7] of the same compound?
**A.** Active

**Q.** Which results are given for CN1CCCCC12C(=O)Nc1ccccc12 (configuration not stated)?
**A.** Time [1]: 5 min; Time [2]: 3 min; Activity [6]: Active; Activity [7]: Active; Time [3]: 81 min; Time [4]: 97 min; LD50 [5]: 97 mg/kg

**Q.** For CCN1CCC2(CC1)C(=O)Nc1ccccc12, which Time [1] is on record?
**A.** 6 min

**Q.** What about the Time [2] of the same compound?
**A.** 5 min

**Q.** And the Activity [6]?
**A.** Active

**Q.** What about the Activity [7] of the same compound?
**A.** Active

**Q.** What about the Time [3] of the same compound?
**A.** 86 min

**Q.** What about the Time [4] of the same compound?
**A.** 120 min

**Q.** And the LD50 [5]?
**A.** 53 mg/kg

**Q.** For CCCN1CCC2(C1)C(=O)Nc1ccccc12 (configuration not stated) [listing 1 of 2 here], which Activity [6] is on record?
**A.** Active

**Q.** What about the Activity [7] of the same compound?
**A.** Active

**Q.** With CCN1CCC2(C1)C(=O)Nc1c(C)cccc12 (configuration not stated) [listing 1 of 2 here] as the compound, how does the Activity [6] read?
**A.** Active

**Q.** And the Activity [7]?
**A.** Active

**Q.** Which LD50 [5] does the source give for CCCN1CCC2(C1)C(=O)Nc1ccccc12 (configuration not stated) [listing 2 of 2 here] here?
**A.** 25 mg/kg

**Q.** For CCN(CC)CC(=O)Nc1c(C)cccc1C [LIDOCAINE], which Time [2] is on record?
**A.** 1 min

**Q.** What about the Activity [6] of the same compound?
**A.** Active

**Q.** And the Activity [7]?
**A.** Active

**Q.** And the Time [4]?
**A.** 141 min

**Q.** Which LD50 [5] does the source give for CCN1CCC2(C1)C(=O)Nc1c(C)cccc12 (configuration not stated) [listing 2 of 2 here] here?
**A.** 23 mg/kg

**Q.** Which results are given for CCN1CCC2(C1)C(=O)Nc1ccccc12 (configuration not stated)?
**A.** Time [1]: 4 min; Time [2]: 3 min; Activity [6]: Active; Activity [7]: Active; Time [3]: 67 min; Time [4]: 85 min; LD50 [5]: 38 mg/kg

**Q.** What does the source list for CN1CCC2(C1)C(=O)Nc1ccccc12 (configuration not stated)?
**A.** Time [1]: 11 min; Time [2]: 6 min; Activity [6]: Active; Activity [7]: Active; Time [3]: 56 min; Time [4]: 83 min

**Q.** Which Time [1] does the source give for CCN1CCC2(CC1)C(=O)Nc1c(C)cccc12 here?
**A.** 3 min

**Q.** What about the Time [2] of the same compound?
**A.** 3 min

**Q.** And the Activity [6]?
**A.** Active

**Q.** What about the Activity [7] of the same compound?
**A.** Active

**Q.** And the Time [3]?
**A.** 108 min

**Q.** What about the Activity [8] of the same compound?
**A.** Toxic

**Q.** And the Activity [9]?
**A.** Toxic

**Q.** What about the LD50 [5] of the same compound?
**A.** 21 mg/kg

**Q.** With CCN1CCC2(C1)C(=O)Nc1c(C)cccc12.Cl (configuration not stated) as the compound, how does the Time [1] read?
**A.** 3 min

**Q.** And the Time [2]?
**A.** 2 min

**Q.** And the Time [3]?
**A.** 93 min

**Q.** What about the Activity [10] of the same compound?
**A.** Toxic
